Each structure is given as a SMILES string.

Results on three molecules are retold here after publication PMC7446891 (Bioorganic & medicinal chemistry, 2020).

This test deals with EphA2 (Homo sapiens, UniProt P29317). As to the kind of experiment: EphA2 activation. The following applies: 2 μM in 0.1% DMSO, 1hr, U251 EphA2 cells, vs DMSO control. It is filed as cell-based. The essentials:
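EphA2-overexpressing U251 cells were seeded at 100,000/well, grown 24 h, then given 2 μM test compound in 0.1% DMSO (1 hr per legend; methods text gives 30 min), with 0.1% DMSO vehicle. Cells were lysed 20 min in modified RIPA (pH 7.4, vanadate, NaF, protease inhibitors), immunoprecipitated, then blotted for pEphA/B (1:500) and EphA2 (1:1000), HRP anti-rabbit, chemiluminescence. Bands were quantified by densitometry, 3 experiments, unpaired t-test vs DMSO.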

EphA2, sequence (P29317 24-976): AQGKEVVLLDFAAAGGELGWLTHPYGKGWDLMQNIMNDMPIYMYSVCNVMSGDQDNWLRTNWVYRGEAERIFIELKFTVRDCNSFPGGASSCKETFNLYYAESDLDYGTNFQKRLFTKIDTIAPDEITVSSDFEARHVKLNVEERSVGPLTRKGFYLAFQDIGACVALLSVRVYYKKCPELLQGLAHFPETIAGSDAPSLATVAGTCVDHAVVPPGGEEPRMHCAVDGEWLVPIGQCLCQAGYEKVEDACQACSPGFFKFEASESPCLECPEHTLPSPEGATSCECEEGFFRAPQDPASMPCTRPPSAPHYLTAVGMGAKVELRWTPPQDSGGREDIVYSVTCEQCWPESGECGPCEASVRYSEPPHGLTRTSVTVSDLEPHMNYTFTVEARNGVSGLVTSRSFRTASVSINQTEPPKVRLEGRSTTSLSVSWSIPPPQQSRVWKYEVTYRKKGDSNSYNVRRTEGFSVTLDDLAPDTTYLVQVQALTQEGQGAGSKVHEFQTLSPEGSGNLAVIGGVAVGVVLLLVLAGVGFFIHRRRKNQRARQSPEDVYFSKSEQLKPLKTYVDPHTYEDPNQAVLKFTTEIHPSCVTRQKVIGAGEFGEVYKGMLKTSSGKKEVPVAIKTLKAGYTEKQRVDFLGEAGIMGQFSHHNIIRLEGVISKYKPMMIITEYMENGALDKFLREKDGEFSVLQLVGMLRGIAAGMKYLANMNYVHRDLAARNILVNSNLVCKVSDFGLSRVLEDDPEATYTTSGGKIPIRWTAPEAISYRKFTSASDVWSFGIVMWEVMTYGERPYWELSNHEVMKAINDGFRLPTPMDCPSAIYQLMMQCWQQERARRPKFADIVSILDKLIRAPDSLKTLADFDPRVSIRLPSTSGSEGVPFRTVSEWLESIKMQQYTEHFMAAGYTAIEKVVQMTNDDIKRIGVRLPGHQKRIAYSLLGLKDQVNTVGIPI

Turning to `COc1cc2nc(N3CCN(C(=O)OCCOC(=O)N4CCN(c5nc(N)c6cc(OC)c(OC)cc6n5)CC4)CC3)nc(N)c2cc1OC` [Compound 3d, ethane-1,2-diyl bis(4-(4-amino-6,7-dimethoxyquinazolin-2-yl)piperazine-1-carboxylate)], the “EphA2 phosphorylation (pEphA/B vs total EphA2)” value is listed as “did not show clear EphA2 activation”.
In the case of `COc1cc2nc(N3CCN(C(=O)Oc4ccc(C(C)(C)c5ccc(OC(=O)N6CCN(c7nc(N)c8cc(OC)c(OC)cc8n7)CC6)cc5)cc4)CC3)nc(N)c2cc1OC` [Compound 3e, propane-2,2-diylbis(4,1-phenylene)bis(4-(4-amino-6,7-dimethoxyquinazolin-2-yl)piperazine-1-carb oxylate)] it was “better activity to induce EphA2 phosphorylation”; in that of `COc1cc2nc(N3CCN(C(=O)c4cccc(NC(=O)OCCOCCOCCOC(=O)Nc5cccc(C(=O)N6CCN(c7nc(N)c8cc(OC)c(OC)cc8n7)CC6)c5)c4)CC3)nc(N)c2cc1OC` [Compound 7bg, (ethane-1,2-diylbis(oxy))bis(ethane-2,1-diyl)bis((3-(4-(4-amino-6,7-dimethoxyquinazolin-2-yl)piperazine-1-carbonyl)phenyl)carbamate)], “statistical significance compared to control”.
